Assay results: ChEMBL document CHEMBL3785064, “Cylindrofridins A-C, Linear Cylindrocyclophane-Related Alkylresorcinols from the Cyanobacterium Cylindrospermum stagnale” (J Nat Prod, 2016)
In brackets after ≈: the same amount, converted by molar mass.

Tests used:
Staphylococcus aureus = assay: Antibacterial activity against methicillin-resistant Staphylococcus aureus isolate 1 B690208 after 24 hrs; assay type: functional; details: isolate 1 B690208, 24 h
In short: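 MIC determined against MRSA; vancomycin and fusidic acid served as positive controls.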

Streptococcus pneumoniae = assay: Antibacterial activity against Streptococcus pneumoniae ATCC 49619 after 24 hrs; assay type: functional; details: ATCC 49619, 24 h
Escherichia coli = assay: Antibacterial activity against Escherichia coli isolate 13 V676803 after 24 hrs; assay type: functional; details: isolate 13 V676803, 24 h
Klebsiella pneumoniae = assay: Antibacterial activity against Klebsiella pneumoniae isolate 18 B224106 after 24 hrs; assay type: functional; details: isolate 18 B224106, 24 h
Pseudomonas aeruginosa = assay: Antibacterial activity against Pseudomonas aeruginosa isolate 22 V143708 after 24 hrs; assay type: functional; details: isolate 22 V143708, 24 h
HaCaT = assay: Cytotoxicity against human HaCaT cells by Cell titre-blue assay; assay type: cell-based
In short: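 Nontumorigenic human keratinocyte HaCaT cells were tested with mitoxantrone as the positive control, and results are reported as IC50 in μM.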

SMILES | MIC (Staphylococcus aureus) [µM] | MIC (Streptococcus pneumoniae) [µM] | MIC (Escherichia coli) [µM] | MIC (Klebsiella pneumoniae) [µM] | MIC (Pseudomonas aeruginosa) [µM] | IC50 (HaCaT) [µM]
CC(=O)O[C@H]1C[C@@]2(C)[C@@H](C[C@@H](O)[C@H]3[C@@]4(C)CC[C@@H](O)[C@@H](C)[C@@H]4CC[C@@]32C)/C1=C(\CCC=C(C)C)C(=O)O [FUSIDIC ACID] | 1.4 (≈ 0.723 µg/mL) | – | – | – | – | –
CCCCC(Cl)CCCC[C@H](C)[C@@H](O)c1cc(O)c([C@@H](CCCC)CCCC[C@H](C)[C@@H](OC(C)=O)c2cc(O)cc(O)c2)c(O)c1 (some centres undefined) | > 75 | > 75 | > 75 | > 75 | > 75 | 25
CCCC[C@H]1CCCC[C@H](C)[C@@H](OC(C)=O)c2cc(O)c(c(O)c2)[C@@H](CCCC)CCCC[C@H](C)[C@@H](OC(C)=O)c2cc(O)c1c(O)c2 | 0.9 (≈ 0.602 µg/mL) | 2.4 (≈ 1.61 µg/mL) | > 75 | > 75 | > 75 | 11
CCCCC(Cl)CCCC[C@H](C)[C@@H](OC(C)=O)c1cc(O)cc(O)c1 (some centres undefined) | 8.6 (≈ 3.19 µg/mL) | 17 (≈ 6.31 µg/mL) | > 135 | > 135 | > 135 | 100
O=C1c2c(O)ccc(O)c2C(=O)c2c(NCCNCCO)ccc(NCCNCCO)c21 [MITOXANTRONE] | – | – | – | – | – | 3.9
CCCC[C@H]1CCCC[C@H](C)[C@@H](O)c2cc(O)c(c(O)c2)[C@@H](CCCC)CCCC[C@H](C)[C@@H](OC(C)=O)c2cc(O)c1c(O)c2 | 0.1 (≈ 0.0627 µg/mL) | 0.3 (≈ 0.188 µg/mL) | > 80 | > 80 | > 80 | 2.9
CCCC[C@H]1CCCC[C@H](C)[C@@H](O)c2cc(O)c(c(O)c2)[C@@H](CCCC)CCCC[C@H](C)[C@@H](O)c2cc(O)c1c(O)c2 [CYLINDROCYCLOPHANE A] | 0.1 (≈ 0.0585 µg/mL) | 0.3 (≈ 0.175 µg/mL) | > 85 | > 85 | > 85 | 5
CN[C@@H](CC(C)C)C(=O)N[C@H]1C(=O)N[C@@H](CC(N)=O)C(=O)N[C@H]2C(=O)N[C@H]3C(=O)N[C@H](C(=O)N[C@@H](C(=O)O)c4cc(O)cc(O)c4-c4cc3ccc4O)[C@H](O)c3ccc(c(Cl)c3)Oc3cc2cc(c3O[C@H]2O[C@@H](CO)[C@H](O)[C@@H](O)[C@@H]2O[C@@H]2C[C@@](C)(N)[C@@H](O)[C@@H](C)O2)Oc2ccc(cc2Cl)[C@H]1O | – | 3.8 (≈ 5.51 µg/mL) | – | – | – | –
CCCCC(Cl)CCCC[C@H](C)[C@@H](OC(C)=O)c1cc(O)c([C@@H](CCCC)CCCC[C@H](C)[C@@H](OC(C)=O)c2cc(O)cc(O)c2)c(O)c1 (some centres undefined) | > 71 | > 71 | > 71 | > 71 | > 71 | 25
